Residue numbers refer to the chain shown, from its start.
Columns and labels:
Settings in all cases: stereoisomer not certain
O2A25 = test system: T1, O2A25
T1 sequence (whole entry): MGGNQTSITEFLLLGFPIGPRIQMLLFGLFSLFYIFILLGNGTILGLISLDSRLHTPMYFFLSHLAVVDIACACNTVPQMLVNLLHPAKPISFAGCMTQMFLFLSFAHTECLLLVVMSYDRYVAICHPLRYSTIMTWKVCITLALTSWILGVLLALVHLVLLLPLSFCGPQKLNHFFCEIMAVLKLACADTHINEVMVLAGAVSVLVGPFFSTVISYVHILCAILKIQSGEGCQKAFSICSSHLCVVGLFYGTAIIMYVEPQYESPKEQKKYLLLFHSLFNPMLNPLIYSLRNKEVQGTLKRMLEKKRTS
Outline: (§1)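 Transient luciferase assays in mammalian cell lines were common, though methods varied by source. The values come from published papers and their supplementary material, with extra details from the original authors when needed. Responsive refers to a measured signal the original authors judged statistically different from baseline, and non-responsive (inactive) to the remainder.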

O1440 = test system: T2, O1440
T2 sequence (whole entry): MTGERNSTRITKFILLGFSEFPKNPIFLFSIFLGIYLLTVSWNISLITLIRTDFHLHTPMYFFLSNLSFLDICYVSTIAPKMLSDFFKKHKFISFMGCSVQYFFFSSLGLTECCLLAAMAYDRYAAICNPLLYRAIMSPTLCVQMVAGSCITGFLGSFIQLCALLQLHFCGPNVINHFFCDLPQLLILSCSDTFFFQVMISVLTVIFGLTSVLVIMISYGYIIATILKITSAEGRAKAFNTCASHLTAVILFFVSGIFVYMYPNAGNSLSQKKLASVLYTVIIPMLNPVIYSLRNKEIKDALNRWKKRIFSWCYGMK
Outline: as §1

O14A2 I133V = test system: T3, O14A2 I133V
T3 sequence (whole entry): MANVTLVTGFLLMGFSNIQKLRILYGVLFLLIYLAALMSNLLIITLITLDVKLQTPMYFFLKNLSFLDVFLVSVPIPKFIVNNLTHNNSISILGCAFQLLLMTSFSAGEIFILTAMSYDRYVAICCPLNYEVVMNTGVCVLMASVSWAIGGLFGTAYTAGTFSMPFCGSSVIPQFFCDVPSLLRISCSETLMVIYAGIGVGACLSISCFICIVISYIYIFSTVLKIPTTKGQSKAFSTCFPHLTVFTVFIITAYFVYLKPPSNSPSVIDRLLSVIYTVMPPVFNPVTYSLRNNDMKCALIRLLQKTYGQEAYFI
Outline: as §1

O14CZ = test system: T4, O14CZ
T4 sequence (whole entry): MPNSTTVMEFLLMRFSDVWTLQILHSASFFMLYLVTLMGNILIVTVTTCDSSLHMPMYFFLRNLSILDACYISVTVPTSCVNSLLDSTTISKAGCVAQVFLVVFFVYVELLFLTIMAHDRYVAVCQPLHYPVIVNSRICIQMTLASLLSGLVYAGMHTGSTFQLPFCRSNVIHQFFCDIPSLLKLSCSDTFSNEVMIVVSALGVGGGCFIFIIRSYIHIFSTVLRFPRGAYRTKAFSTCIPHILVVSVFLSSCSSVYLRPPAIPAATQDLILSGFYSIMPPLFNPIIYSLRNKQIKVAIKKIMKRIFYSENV
Outline: as §1

O14I1 V36A D50N Y216C = test system: T5, O14I1 V36A D50N Y216C
T5 sequence (whole entry): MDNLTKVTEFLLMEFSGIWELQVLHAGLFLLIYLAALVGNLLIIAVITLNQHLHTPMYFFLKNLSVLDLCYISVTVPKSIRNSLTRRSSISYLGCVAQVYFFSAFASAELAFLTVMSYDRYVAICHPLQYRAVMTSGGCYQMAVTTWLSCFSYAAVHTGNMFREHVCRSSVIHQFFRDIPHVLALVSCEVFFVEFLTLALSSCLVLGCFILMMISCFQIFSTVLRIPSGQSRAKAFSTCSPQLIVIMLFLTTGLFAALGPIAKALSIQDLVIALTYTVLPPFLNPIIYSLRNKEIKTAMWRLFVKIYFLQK
Outline: as §1

O14J1 N3Y = test system: T6, O14J1 N3Y
T6 sequence (whole entry): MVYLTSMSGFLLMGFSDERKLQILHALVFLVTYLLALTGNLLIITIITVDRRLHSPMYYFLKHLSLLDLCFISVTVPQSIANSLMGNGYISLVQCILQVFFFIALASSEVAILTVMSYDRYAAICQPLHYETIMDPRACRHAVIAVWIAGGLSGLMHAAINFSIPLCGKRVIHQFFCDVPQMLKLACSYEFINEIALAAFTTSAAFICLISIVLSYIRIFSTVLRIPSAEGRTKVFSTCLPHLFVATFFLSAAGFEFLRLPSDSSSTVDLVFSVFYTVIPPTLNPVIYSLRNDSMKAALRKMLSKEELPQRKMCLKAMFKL
Outline: as §1

O14K1 D119Y = test system: T7, O14K1 D119Y
T7 sequence (whole entry): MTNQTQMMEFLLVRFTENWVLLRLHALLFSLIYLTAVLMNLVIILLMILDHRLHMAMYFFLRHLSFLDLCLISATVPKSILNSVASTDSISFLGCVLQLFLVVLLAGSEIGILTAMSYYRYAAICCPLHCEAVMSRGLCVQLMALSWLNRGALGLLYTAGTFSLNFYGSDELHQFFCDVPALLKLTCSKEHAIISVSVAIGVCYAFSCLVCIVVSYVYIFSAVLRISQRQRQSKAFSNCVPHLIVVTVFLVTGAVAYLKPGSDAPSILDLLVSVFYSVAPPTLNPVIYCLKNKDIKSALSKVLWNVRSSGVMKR
Outline: as §1

O2AE1 = test system: T8, O2AE1
T8 sequence (whole entry): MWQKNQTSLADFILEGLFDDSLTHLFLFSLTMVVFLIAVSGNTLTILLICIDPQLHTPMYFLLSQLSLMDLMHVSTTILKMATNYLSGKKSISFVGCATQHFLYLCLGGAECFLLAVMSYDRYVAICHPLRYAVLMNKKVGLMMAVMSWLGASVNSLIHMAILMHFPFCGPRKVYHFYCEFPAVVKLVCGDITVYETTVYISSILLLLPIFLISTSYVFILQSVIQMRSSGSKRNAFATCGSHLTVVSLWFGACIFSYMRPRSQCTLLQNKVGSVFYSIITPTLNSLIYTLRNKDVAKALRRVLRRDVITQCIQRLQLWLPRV
Outline: as §1

O2AJ1 = test system: T9, O2AJ1
T9 sequence (whole entry): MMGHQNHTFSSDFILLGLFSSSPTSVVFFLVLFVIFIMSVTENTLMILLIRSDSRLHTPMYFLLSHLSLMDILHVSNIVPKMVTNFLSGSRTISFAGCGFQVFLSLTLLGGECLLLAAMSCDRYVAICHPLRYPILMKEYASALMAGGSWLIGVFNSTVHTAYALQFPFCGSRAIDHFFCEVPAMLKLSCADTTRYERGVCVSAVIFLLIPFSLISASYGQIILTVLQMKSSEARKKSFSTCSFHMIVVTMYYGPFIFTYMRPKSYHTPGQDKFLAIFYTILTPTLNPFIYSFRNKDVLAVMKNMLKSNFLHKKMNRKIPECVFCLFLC
Outline: as §1

O2AK2 S99N = test system: T10, O2AK2 S99N
T10 sequence (whole entry): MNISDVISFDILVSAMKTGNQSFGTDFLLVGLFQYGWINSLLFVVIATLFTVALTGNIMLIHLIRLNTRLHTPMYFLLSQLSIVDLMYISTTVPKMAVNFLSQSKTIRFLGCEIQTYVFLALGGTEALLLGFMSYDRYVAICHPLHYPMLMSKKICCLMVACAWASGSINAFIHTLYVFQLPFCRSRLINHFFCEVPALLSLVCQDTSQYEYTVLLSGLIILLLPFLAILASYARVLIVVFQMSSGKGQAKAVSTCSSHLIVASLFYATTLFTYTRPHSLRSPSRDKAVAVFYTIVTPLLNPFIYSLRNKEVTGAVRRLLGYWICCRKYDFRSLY
Outline: as §1

O2T11 = test system: T11, O2T11
T11 sequence (whole entry): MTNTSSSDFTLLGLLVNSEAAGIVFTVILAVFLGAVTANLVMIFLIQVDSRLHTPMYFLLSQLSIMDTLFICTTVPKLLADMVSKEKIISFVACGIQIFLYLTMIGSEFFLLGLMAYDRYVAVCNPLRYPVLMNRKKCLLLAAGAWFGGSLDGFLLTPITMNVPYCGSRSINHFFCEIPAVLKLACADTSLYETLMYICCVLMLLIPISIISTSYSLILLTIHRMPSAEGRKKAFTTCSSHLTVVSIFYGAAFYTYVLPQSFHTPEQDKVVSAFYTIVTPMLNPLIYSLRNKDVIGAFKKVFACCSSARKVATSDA
Outline: as §1

O2T27 L36V V134D = test system: T12, O2T27 L36V V134D
T12 sequence (whole entry): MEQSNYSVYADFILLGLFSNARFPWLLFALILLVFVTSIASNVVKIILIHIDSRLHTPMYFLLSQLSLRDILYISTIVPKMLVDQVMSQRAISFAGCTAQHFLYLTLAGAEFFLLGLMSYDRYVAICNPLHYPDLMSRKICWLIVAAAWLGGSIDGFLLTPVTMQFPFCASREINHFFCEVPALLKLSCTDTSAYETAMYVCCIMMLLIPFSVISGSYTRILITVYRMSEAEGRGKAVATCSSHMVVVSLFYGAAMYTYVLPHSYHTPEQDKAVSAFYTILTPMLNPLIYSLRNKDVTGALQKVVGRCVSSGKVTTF
Outline: as §1

O2T29 Q24R = test system: T13, O2T29 Q24R
T13 sequence (whole entry): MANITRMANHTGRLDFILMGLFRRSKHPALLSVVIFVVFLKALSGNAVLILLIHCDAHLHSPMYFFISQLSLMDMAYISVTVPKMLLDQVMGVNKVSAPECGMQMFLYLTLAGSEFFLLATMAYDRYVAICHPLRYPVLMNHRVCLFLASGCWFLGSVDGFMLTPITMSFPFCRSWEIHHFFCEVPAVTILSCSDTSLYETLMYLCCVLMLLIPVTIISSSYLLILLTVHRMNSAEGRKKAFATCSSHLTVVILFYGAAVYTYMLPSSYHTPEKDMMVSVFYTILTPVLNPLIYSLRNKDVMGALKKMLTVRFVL
Outline: as §1

O2T33 A169V = test system: T14, O2T33 A169V
T14 sequence (whole entry): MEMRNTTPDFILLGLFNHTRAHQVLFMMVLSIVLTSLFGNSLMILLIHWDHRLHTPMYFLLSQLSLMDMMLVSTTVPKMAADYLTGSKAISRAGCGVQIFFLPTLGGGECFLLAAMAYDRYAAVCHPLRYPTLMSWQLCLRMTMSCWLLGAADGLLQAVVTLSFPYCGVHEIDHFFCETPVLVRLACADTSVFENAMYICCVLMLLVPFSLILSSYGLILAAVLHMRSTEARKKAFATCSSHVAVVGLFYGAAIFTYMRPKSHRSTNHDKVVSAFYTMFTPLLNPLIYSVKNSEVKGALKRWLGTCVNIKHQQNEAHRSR
Outline: as §1

O2T33 G297E I309L = test system: T15, O2T33 G297E I309L
T15 sequence (whole entry): T14 sequence (whole entry) with V169A, G297E, I309L
Outline: as §1

O2T34 Q6P R267P = test system: T16, O2T34 Q6P R267P
T16 sequence (whole entry): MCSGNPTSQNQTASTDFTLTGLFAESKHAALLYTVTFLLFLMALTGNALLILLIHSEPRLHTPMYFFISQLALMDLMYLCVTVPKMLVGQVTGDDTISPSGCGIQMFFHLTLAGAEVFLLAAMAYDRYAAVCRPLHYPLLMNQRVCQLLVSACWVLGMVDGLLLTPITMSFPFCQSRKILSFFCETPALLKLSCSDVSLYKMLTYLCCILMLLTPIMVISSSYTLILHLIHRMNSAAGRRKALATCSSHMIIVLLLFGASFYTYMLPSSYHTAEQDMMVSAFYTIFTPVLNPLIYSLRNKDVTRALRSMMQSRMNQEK
Outline: as §1

O2T34 R267P = test system: T17, O2T34 R267P
T17 sequence (whole entry): T16 sequence (whole entry) with P6Q
Outline: as §1

O4A47 = test system: T18, O4A47
T18 sequence (whole entry): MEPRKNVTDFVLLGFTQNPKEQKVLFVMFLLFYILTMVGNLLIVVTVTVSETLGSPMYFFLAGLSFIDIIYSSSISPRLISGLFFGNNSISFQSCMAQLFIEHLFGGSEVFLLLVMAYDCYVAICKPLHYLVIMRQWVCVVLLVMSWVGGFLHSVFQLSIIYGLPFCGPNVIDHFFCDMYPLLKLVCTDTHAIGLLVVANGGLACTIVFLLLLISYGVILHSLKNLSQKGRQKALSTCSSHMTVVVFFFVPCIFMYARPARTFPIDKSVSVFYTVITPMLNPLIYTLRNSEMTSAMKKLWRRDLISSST
Outline: as §1

O4C46 S240F C252Y K288R = test system: O4C46 S240F C252Y K288R
Outline: as §1

O4F15 A272T = test system: T19, O4F15 A272T
T19 sequence (whole entry): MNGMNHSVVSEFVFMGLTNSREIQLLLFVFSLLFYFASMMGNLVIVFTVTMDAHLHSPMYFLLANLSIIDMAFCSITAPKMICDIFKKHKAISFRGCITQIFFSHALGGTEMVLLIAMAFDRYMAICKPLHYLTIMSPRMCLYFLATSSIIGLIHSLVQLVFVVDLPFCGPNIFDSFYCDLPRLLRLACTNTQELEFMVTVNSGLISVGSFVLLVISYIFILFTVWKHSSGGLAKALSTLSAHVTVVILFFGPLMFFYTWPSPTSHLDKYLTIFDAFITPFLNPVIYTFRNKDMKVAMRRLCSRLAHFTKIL
Outline: as §1

Measured: odorant receptor agonist call

c1ccc2ncccc2c1
active: O2A25

O=C1CCCCCCCCC1
inactive: O1440

O=C1CCCCCCCCCCCCCC1
active: O1440

O=C1CCCCCCCCCC1
inactive: O1440

O=C1CCCCCCC=CCCCCCCC1
active: O1440

CCCC(S)CCOC(C)=O (configuration not stated)
inactive: O14A2 I133V | O14CZ | O14I1 V36A D50N Y216C | O14J1 N3Y | O14K1 D119Y | O2A25 | O2AE1 | O2AJ1 | O2AK2 S99N | O2T11 | O2T27 L36V V134D | O2T29 Q24R | O2T33 A169V | O2T33 G297E I309L | O2T34 Q6P R267P | O2T34 R267P | O4A47 | O4C46 S240F C252Y K288R | O4F15 A272T

O=C1CCCCCC=CCCCCCCCCO1
active: O1440

CCCCCCC=CCCC=O
inactive: O14A2 I133V | O14CZ | O14I1 V36A D50N Y216C | O14J1 N3Y | O14K1 D119Y | O2A25 | O2AE1 | O2AK2 S99N | O2T11 | O2T27 L36V V134D | O2T29 Q24R | O2T33 A169V | O2T33 G297E I309L | O2T34 Q6P R267P | O2T34 R267P | O4A47 | O4C46 S240F C252Y K288R

Reference: the M2OR odorant receptor database
